ChEMBL document CHEMBL1955853, “Discovery of 3,4-dihydropyrimidin-2(1H)-ones with inhibitory activity against HIV-1 replication” (Bioorg Med Chem Lett, 2012)

Experiments:
[1] = system: Human immunodeficiency virus 1; experiment: Antiviral activity against HIV1 LAI infected in human CEMx174 cells coexpressing GFP preincubated for 1 hr measured after 5 days by fluorimetry; assay type: functional, organism-based; settings: Human immunodeficiency virus 1, LAI
Outline: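 CEM reporter cells carrying an EGFP cassette driven by the HIV promoter were seeded at 4000 cells/well. They were infected with HIV-1 LAI at MOI 3 and incubated 5 days at 37 °C, 5% CO2. EGFP fluorescence intensity was read on a plate reader. Values are the geometric mean of two determinations, with each value within 25% of the mean.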

[2] = Cytotoxicity against human CEMx174 cells; assay type: cell-based
Outline: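 CC50 is the compound concentration that reduces viability of uninfected cells by 50%. Values are the geometric mean of two determinations, with each value within 25% of the mean.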

Compound | EC50 [1] | CC50 [2]
CCC1=C(C(=O)OCC2CCCCC2)C(c2ccc(N(C)C)cc2)NC(=O)N1 (stereo not given) | 0.177 µM | > 10 µM
CCC1=C(C(=O)OCC2CCCCC2)[C@H](c2cccc(O)c2)NC(=O)N1 | 0.038 µM | > 10 µM
CCC1=C(C(=O)OCC2CCCCC2)C(c2ccc(NC)cc2)NC(=O)N1 (stereo not given) | 0.108 µM | > 10 µM
CCCC1=C(C(=O)OCC2CCCCC2)C(c2cccc(O)c2)NC(=O)N1 (stereo not given) | 0.286 µM | > 10 µM
CC1=C(C(=O)NCC2CCCCC2)C(c2cccc(O)c2)NC(=O)N1 (stereo not given) | > 10 µM | 
CCOC(=O)C1=C(C)NC(=O)NC1c1cccc(O)c1 (stereo not given) | > 10 µM | 
CCC1=C(C(=O)OCC2CCCCC2)[C@@H](c2cccc(O)c2)NC(=O)N1 | > 10 µM | > 10 µM
CC1=C(C(=O)OCC2CCCCC2)C(c2cccc(O)c2)NC(=O)N1 (racemic) | 0.529 µM | > 10 µM
O=C1NC(c2ccccc2)=C(C(=O)OCC2CCCCC2)C(c2cccc(O)c2)N1 (stereo not given) | > 10 µM | > 10 µM
Cc1ccnc2c1NC(=O)c1cccnc1N2C1CC1 [NEVIRAPINE] | 0.15 µM | > 10 µM
CCC1=C(C(=O)OCC2CCCCC2)C(c2cccc([N+](=O)[O-])c2)NC(=O)N1 (stereo not given) | 0.335 µM | > 10 µM
O=C1NC(CCl)=C(C(=O)OCC2CCCCC2)C(c2cccc(O)c2)N1 (stereo not given) | 0.359 µM | > 3 µM
CC(C)C1=C(C(=O)OCC2CCCCC2)C(c2cccc(O)c2)NC(=O)N1 (stereo not given) | > 10 µM | 
CC1=C(C(=O)O)C(c2cccc(O)c2)NC(=O)N1 (stereo not given) | > 10 µM | > 10 µM
CCC1=C(C(=O)OCC2CCCCC2)C(c2ccc(C(=O)OC)cc2)NC(=O)N1 (stereo not given) | 0.122 µM | > 10 µM
CC1=C(C(=O)OCc2ccccc2)C(c2cccc(O)c2)NC(=O)N1 (stereo not given) | > 10 µM | > 10 µM
CC1=C(C(=O)OCC2CCCCC2)C(c2cccc(O)c2)NC(=O)N1C (stereo not given) | > 10 µM | > 10 µM
CCC1=C(C(=O)OCC2CCCCC2)C(c2cccc(N)c2)NC(=O)N1 (stereo not given) | 0.159 µM | > 10 µM
CC1=C(C(=O)OC2CCCCC2)C(c2cccc(O)c2)NC(=O)N1 (stereo not given) | > 10 µM | > 10 µM
CCC1=C(C(=O)OCC2CCCCC2)C(c2ccc(Cl)cc2)NC(=O)N1 (stereo not given) | 0.088 µM | > 10 µM

Compound | EC50 [1] | CC50 [2]
CC1=C(C(=O)OCC2CCCCC2)[C@@H](c2cccc(O)c2)NC(=O)N1 | > 10 µM | > 10 µM
CCC1=C(C(=O)OCC2CCCCC2)C(c2ccc(C#N)cc2)NC(=O)N1 (stereo not given) | 0.061 µM | > 10 µM
CC1=C(C(=O)OCC2CCCCC2)[C@H](c2cccc(O)c2)NC(=O)N1 | 0.233 µM | > 10 µM
O=C1NC(C2CC2)=C(C(=O)OCC2CCCCC2)C(c2cccc(O)c2)N1 (stereo not given) | > 10 µM | > 10 µM
CC1=C(C(=O)OCC2CCCCC2)C(c2cccc(O)c2)N(C)C(=O)N1 (stereo not given) | > 10 µM | > 10 µM
CC1=C(C(=O)OCC2CCCCC2)C(c2cccc(O)c2)NC(=S)N1 (stereo not given) | > 10 µM | > 10 µM
CC1=C(C(=O)OCC2CCCCC2)C(c2ccccc2O)NC(=O)N1 (stereo not given) | > 10 µM | > 10 µM
CCC1=C(C(=O)OCC2CCCCC2)C(c2cccc(O)c2)NC(=S)N1 (stereo not given) | > 10 µM | > 10 µM
CCC1=C(C(=O)OCC2CCCCC2)C(c2ccc([N+](=O)[O-])cc2)NC(=O)N1 (stereo not given) | 0.141 µM | > 10 µM
CCC1=C(C(=O)OCC2CCCCC2)C(c2ccc(O)cc2)NC(=O)N1 (stereo not given) | 0.031 µM | > 10 µM
CCC1=C(C(=O)OCC2CCCCC2)C(c2cccc(O)c2)NC(=O)N1 (racemic) | 0.087 µM | > 10 µM
CCC1=C(C(=O)OCC2CCCCC2)C(c2ccc(N)cc2)NC(=O)N1 (stereo not given) | 0.151 µM | > 10 µM
CCC1=C(C(=O)OCC2CCCCC2)C(c2ccc(C(=O)O)cc2)NC(=O)N1 (stereo not given) | > 10 µM | > 10 µM
COc1cccc(C2NC(=O)NC(C)=C2C(=O)OCC2CCCCC2)c1 (stereo not given) | 1.27 µM | > 10 µM
CCC1=C(C(=O)OCC2CCCCC2)C(c2ccc(NC(C)=O)cc2)NC(=O)N1 (stereo not given) | 0.063 µM | > 10 µM
C#CC1=C(C(=O)OCC2CCCCC2)C(c2cccc(O)c2)NC(=O)N1 (stereo not given) | 2.2 µM | > 1 µM
Cc1nc(=O)[nH]c(-c2cccc(O)c2)c1C(=O)OCC1CCCCC1 | > 10 µM | > 10 µM
CC1=C(C(=O)OCC2CCCCC2)C(c2ccc(O)cc2)NC(=O)N1 (stereo not given) | 0.431 µM | > 10 µM
CCC1=C(C(=O)OCC2CCCCC2)C(c2ccc(F)cc2)NC(=O)N1 (stereo not given) | 0.024 µM | > 10 µM
